Assay results from ChEMBL document CHEMBL5579886, “Selective Degradation of MLK3 by a Novel CEP1347-VHL-02 PROTAC Compound Limits the Oncogenic Potential of TNBC” (J Med Chem, 2024).
Calls of active or inactive are those of the source. The rule behind the calls is not given here.

Experiments:
Format in all cases: cell-based
[1] = molecular target: T1, von Hippel-Lindau disease tumor suppressor/Mitogen-activated protein kinase kinase kinase 11 (Homo sapiens, UniProt Q16584+P40337); test: PROTAC activity at VHL/MLK3 in human MCF7 cells assessed as protein degradation at 1 uM measured after 24 hrs by immunoblot analysis
T1 sequence (P40337 whole entry, looked up): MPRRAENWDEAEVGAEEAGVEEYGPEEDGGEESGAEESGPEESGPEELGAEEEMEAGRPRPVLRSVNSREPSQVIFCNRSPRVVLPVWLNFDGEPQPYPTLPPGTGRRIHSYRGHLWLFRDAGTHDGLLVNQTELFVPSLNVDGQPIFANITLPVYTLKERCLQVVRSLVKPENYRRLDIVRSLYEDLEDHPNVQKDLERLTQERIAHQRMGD
T1 sequence (Q16584 whole entry, looked up): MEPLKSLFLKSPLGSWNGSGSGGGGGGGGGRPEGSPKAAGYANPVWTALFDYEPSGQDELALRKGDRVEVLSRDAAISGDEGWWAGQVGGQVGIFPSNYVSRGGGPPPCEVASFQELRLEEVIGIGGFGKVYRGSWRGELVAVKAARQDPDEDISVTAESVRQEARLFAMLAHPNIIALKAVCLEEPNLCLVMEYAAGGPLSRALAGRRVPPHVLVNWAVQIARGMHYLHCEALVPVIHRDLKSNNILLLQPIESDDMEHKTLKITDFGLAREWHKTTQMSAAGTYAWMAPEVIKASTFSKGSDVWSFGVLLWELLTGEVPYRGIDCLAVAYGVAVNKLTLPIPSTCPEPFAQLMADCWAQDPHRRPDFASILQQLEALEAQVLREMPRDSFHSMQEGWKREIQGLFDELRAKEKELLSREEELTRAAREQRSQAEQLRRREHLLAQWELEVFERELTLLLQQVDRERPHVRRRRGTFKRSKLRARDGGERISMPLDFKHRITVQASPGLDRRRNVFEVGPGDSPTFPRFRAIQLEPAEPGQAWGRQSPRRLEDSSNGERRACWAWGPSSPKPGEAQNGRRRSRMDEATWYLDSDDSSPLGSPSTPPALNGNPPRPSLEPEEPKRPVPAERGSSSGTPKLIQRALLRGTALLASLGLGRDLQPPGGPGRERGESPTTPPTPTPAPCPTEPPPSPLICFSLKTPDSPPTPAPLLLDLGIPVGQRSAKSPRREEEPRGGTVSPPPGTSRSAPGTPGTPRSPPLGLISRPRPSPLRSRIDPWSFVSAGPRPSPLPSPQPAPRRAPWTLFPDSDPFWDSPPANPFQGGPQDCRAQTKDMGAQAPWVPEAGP
Procedure, shortened: (§1)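 MCF-7 and MDA-MB-468 cells were treated for 24 h across 0.1–5 μM, with DMSO as control. MLK3 was immunoblotted and quantified as percent remaining versus concentration, from which DC50 and Dmax were derived.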

[2] = molecular target: T1, von Hippel-Lindau disease tumor suppressor/Mitogen-activated protein kinase kinase kinase 11; test: PROTAC activity at VHL/MLK3 in human MDA-MB-468 cells assessed as protein degradation at 1 uM measured after 24 hrs by immunoblot analysis; procedure, shortened: as §1
[3] = molecular target: T1, von Hippel-Lindau disease tumor suppressor/Mitogen-activated protein kinase kinase kinase 11; test: PROTAC activity at VHL/DOX-inducible MLK3 (unknown origin) overexpressed in human HCC1806 cells assessed as protein degradation at 0.25 to 1 uM measured after 24 hrs by immunoblot analysis; details: dose 0.25-1 µM
[4] = molecular target: Mitogen-activated protein kinase kinase kinase 11 (Homo sapiens) (UniProt Q16584); test: Induction of degradation of DOX-inducible MLK3 (unknown origin) overexpressed in human MCF7 cells at 0.5 to 1 uM measured after 24 hrs by immunoblot analysis; details: dose 0.5-1 µM
Sequence of Mitogen-activated protein kinase kinase kinase 11 (Homo sapiens) (Q16584 whole entry, looked up): as above

[5] = molecular target: Mitogen-activated protein kinase kinase kinase 11 (Homo sapiens) (UniProt Q16584); test: Induction of degradation of DOX-inducible MLK3 (unknown origin) overexpressed in human MDA-MB-468 cells at 0.5 to 1 uM measured after 24 hrs by immunoblot analysis; details: dose 0.5-1 µM

SMILES | Activity [1] | Activity [2] | Activity [3] | Activity [4] | Activity [5]
CCSCc1ccc2c(c1)c1c3c(c4c5cc(CSCC)ccc5n5c4c1n2[C@H]1C[C@](O)(C(=O)NCCOCCOCCOCC(=O)N[C@H](C(=O)N2C[C@@H](O)C[C@H]2C(=O)N[C@@H](C)c2ccc(-c4scnc4C)cc2)C(C)(C)C)[C@]5(C)O1)CNC3=O | inactive | inactive | inactive | – | –
CCSCc1ccc2c(c1)c1c3c(c4c5cc(CSCC)ccc5n5c4c1n2[C@H]1C[C@](O)(C(=O)OC)[C@]5(C)O1)CNC3=O | – | – | – | inactive | inactive
